In ChEMBL document CHEMBL4673177, “Structure-activity relationships of sulfonamides derived from carvacrol and their potential for the treatment of Alzheimer''s disease” (RSC Med Chem, 2020) one finds Activity, Time and IC50 data, which are given here for seven compounds.

Molecules are shown by their SMILES. Calls of active or inactive are those of the source. The rule behind the calls is not given here.

In series [1] the test system is Mus musculus. The experiment in a line: Antioxidant activity in STZ-induced mouse model of Alzheimer's disease assessed as increase in GSH level in brain at 30 mg/kg, ip treated from 3 to 12 days starting from 3 days post initial STZ stimulation and measured on day 17 by spectrophotometric method. In kind it is functional, organism-based. The conditions noted are these: time 3-12 day. An outline of the steps: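 Brains collected one day after the last behavioural test, homogenized in phosphate buffer pH 7.4 and spun at 3000g for 15 min. Whole-brain GSH in the supernatant measured by a modified Beutler method, absorbance at 412 nm. Quantified against a GSH standard curve (5–50 μg); expressed as nmol GSH/mg protein.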

For series [2], the system named is Mus musculus. As to the kind of experiment: Antioxidant activity in STZ-induced mouse model of Alzheimer's disease assessed as reduction in TBARS level in brain at 30 mg/kg, ip treated from 3 to 12 days starting from 3 days post initial STZ stimulation and measured on day 17 by spectrophotometric method. The conditions noted are these: time 3-12 day. In kind it is functional, organism-based. The essentials:
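After the final behavioural test, brain homogenate (phosphate buffer pH 7.4, 3000g for 15 min) used for TBARS. The mixture was vortexed and centrifuged at 4000g for 10 min. The organic layer was read at 532 nm.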

The subject of series [3] is Mus musculus. As to the kind of experiment: Antialzheimer activity in streptozotocin-induced mouse model of memory impairment assessed as median time of avoidance latency descent at 30 mg/kg, ip treated from 3 to 12 days starting from 3 days post initial STZ stimulation and measured on day 16 by avoidance test (reference value: 14 sec). Type of series: functional. The conditions noted are these: time 3-12 day. An outline of the steps: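 3-month-old female mice (25.0–30.0 g), STZ given i.c.v. as 3 μL of 2.5 mg mL-1 solution, repeated after 48 h. Vehicle or compound dosed i.p. until day 12. Training: shock 0.4 mA for 2 s on stepping down from the platform. Next-day test session without shock; descent latency timed. Reported as median with interquartile interval. N = 8–10 per group.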

Series [4] concerns Mus musculus. As to the kind of experiment: Anxiolytic-like activity in STZ-induced mouse model of Alzheimer's disease assessed as open arm time permanency at 30 mg/kg, ip treated from 3 to 12 days starting from 3 days post initial STZ stimulation and measured on day 14 by elevated plus maze test (reference value: 37.6%). Type of series: functional. The conditions noted are these: time 3-12 day.

In series [5] the test system is Mus musculus. As to the kind of experiment: Anxiolytic-like activity in STZ-induced mouse model of Alzheimer's disease assessed as open arm frequency at 30 mg/kg, ip treated from 3 to 12 days starting from 3 days post initial STZ stimulation and measured on day 14 by elevated plus maze test (reference value: 51.17%). The conditions noted are these: time 3-12 day. In kind it is functional.

The nature of series [6]: Effect on behavioral activity in STZ-induced mouse model of Alzheimer's disease assessed as rearing at 30 mg/kg, ip treated from 3 to 12 days by open field test (reference value: 53.60 +/- 1.62). Type of series: ADME, organism-based. The note with it: in vivo, time 3-12 day.
Series [7] is described as follows: Effect on locomotory activity in STZ-induced mouse model of Alzheimer's disease assessed as number of crossing 30 mg/kg, ip treated from 3 to 12 days by open field test (reference value: 114.00 +/- 3.12). The note with it: in vivo, time 3-12 day. Type of series: organism-based.
Series [8] deals with Acetylcholinesterase (Homo sapiens, UniProt P22303). The experiment in a line: Inhibition of AChE (unknown origin) using acetylthiocholine iodide as substrate preincubated for 15 mins followed by substrate addition and measured after 30 mins by Ellman's method. (In Ellman's method for cholinesterases, released thiocholine reacts with DTNB.)
Acetylcholinesterase, sequence (P22303 whole entry): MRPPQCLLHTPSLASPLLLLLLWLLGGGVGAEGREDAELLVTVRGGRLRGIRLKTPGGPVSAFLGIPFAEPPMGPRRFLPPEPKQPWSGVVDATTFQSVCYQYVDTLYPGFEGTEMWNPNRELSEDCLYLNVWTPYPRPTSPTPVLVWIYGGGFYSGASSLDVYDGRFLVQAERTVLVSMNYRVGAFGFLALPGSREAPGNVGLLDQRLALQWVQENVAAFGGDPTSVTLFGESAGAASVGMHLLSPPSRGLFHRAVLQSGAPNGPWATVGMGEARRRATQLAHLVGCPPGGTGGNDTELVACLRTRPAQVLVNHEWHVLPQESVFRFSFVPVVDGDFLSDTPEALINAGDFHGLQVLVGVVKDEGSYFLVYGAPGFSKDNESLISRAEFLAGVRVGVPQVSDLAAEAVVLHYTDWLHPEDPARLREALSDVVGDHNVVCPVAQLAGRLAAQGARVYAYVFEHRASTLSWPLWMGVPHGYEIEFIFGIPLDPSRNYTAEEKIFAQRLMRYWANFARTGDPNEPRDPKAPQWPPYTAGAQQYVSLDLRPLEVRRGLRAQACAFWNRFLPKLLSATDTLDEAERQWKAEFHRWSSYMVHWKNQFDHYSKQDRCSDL
Series [9] concerns Mus musculus. As to the kind of experiment: Anxiolytic-like activity in STZ-induced mouse model of Alzheimer's disease assessed as open arm time permanency at 0.5 mg/kg, ip treated from 3 to 12 days starting from 3 days post initial STZ stimulation and measured on day 14 by elevated plus maze test (reference value: 37.6%). In kind it is functional. The note with it: time 3-12 day. An outline of the steps: (§1)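 Female mice given STZ i.c.v. twice (48 h apart) were treated i.p. until day 12. Each mouse was placed in the centre of the elevated plus maze facing a closed arm and observed for 5 min. N about 8–10 per group.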

Series [10] deals with Mus musculus. As to the kind of experiment: Anxiolytic-like activity in STZ-induced mouse model of Alzheimer's disease assessed as open arm frequency at 0.5 mg/kg, ip treated from 3 to 12 days starting from 3 days post initial STZ stimulation and measured on day 14 by elevated plus maze test (reference value: 51.17%). In kind it is functional. The conditions noted are these: time 3-12 day. An outline of the steps: as §1

Series [11] can be described thus: Effect on locomotory activity in STZ-induced mouse model of Alzheimer's disease assessed as number of crossing 0.5 mg/kg, ip treated from 3 to 12 days by open field test (reference value: 114.00 +/- 3.12). The note with it: in vivo, time 3-12 day. Type of series: organism-based.
A short description of series [12]: Effect on behavioral activity in STZ-induced mouse model of Alzheimer's disease assessed as rearing at 0.5 mg/kg, ip treated from 3 to 12 days by open field test (reference value: 53.60 +/- 1.62). In kind it is organism-based. The note with it: in vivo, time 3-12 day.
Series [13] concerns Mus musculus. The experiment in a line: Antialzheimer activity in streptozotocin-induced mouse model of memory impairment assessed as median time of avoidance latency descent at 0.5 mg/kg, ip treated from 3 to 12 days starting from 3 days post initial STZ stimulation and measured on day 16 by avoidance test (reference value: 14 sec). Type of series: functional. The conditions noted are these: time 3-12 day.

With `Cc1cc(S(=O)(=O)Nc2cnccn2)c(C(C)C)cc1O`, the result in series [1] and in series [2] was Active. Besides, in [3], the Time came out at 80 s. The Activity was 19.3% in [4], 47.7% in [5], 50.17 in [6] and 108.34 in series [7]. For the same compound, in series [8], half-maximal inhibition (IC50) was put at 7.34 µM.
For `Cc1cc(S(=O)(=O)NCc2ccccn2)c(C(C)C)cc1O`, the Time in [3] stood at 72 s. The Activity in [4] is 76%; in [5] it was 69.44%; in series [6], 46.17; in series [7], 102.45. This compound also had an IC50 in series [8] of 6.99 µM.
As to `COc1ccc2c3c1O[C@H]1C[C@@H](O)C=C[C@@]31CCN(C)C2` [GALANTAMINE], the Activity in series [9] is reported as 6.6%; in series [10] it was 22.3%; in [11] it was 122.5; in [12] it was 54.23. The Time in series [13] worked out at 122.5 s.
In the case of `Cc1ccc(C(C)C)cc1O` [CARVACROL], inhibition in series [8] was half-maximal at 284 µM (IC50).
Turning to `Cc1cc(S(=O)(=O)Nc2ccccc2O)c(C(C)C)cc1O`, the outcome in series [1] and in series [2] was Active. In addition, the Time in [3] turned out to be 107 s. In addition, the Activity in series [4] is 42%; in series [5], 41.9%; in [6] it was 44.56; in series [7], 107. This compound showed an IC50 in [8] of 8.74 µM.
Take `Cc1cc(S(=O)(=O)N2CCOCC2)c(C(C)C)cc1O`: the result in series [1] and in series [2] was Active. In addition, the Time in series [3] is recorded as 116.5 s. In addition, the Activity came out at 14.3% in series [4], 25.11% in series [5], 43.8 in series [6] and 116.3 in [7]. In [8], this compound returned a half-inhibitory concentration (IC50) of 5.64 µM.
With `Cc1cc(S(=O)(=O)NN)c(C(C)C)cc1O`, the outcome in series [1] and in series [2] was Active. In series [3], the Time was found to be 130 s. Also, the Activity is 17.1% in series [4], 43.31% in [5], 44.18 in series [6] and 98.45 in series [7]. The same compound yielded an IC50 in [8] of 9.24 µM.

A word on the IC50: it is the concentration needed to halve the response being measured.
